# pIC50, pKd: −log10 of the molar value. Calls of active or inactive are those of the source. The rule behind the calls is not given here.
# How the values were obtained:
# [1] = system: Human immunodeficiency virus 1; test: Binding affinity to immobilized HIV1 YU2 gp120 upto 1 mM by surface plasmon resonance method
# Outline: (§1)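 YU2 gp120 (Drosophila S2-expressed, F105-affinity purified) amine-coupled to CM5 chip (~4000 RU); peptides in PBS injected at 15 μL/min, 5 min association, 5 min dissociation. Buffer and anti-IL5Rα 2B6R control-surface responses subtracted; kinetic constants fitted in BIAevaluation.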
# [2] = Inhibition of HIV1 YU2 gp120 binding to immobilized CD4 binding site specific F105 monoclonal antibody by surface plasmon resonance method; design: species or system Human immunodeficiency virus 1
# [3] = Inhibition of HIV1 YU2 gp120 binding to immobilized CD4 induced 17b monoclonal antibody by surface plasmon resonance method; design: species or system Human immunodeficiency virus 1
# [4] = Binding affinity to HIV1 YU2 gp120 by isothermal titration calorimetric method; design: species or system Human immunodeficiency virus 1
# [5] = Inhibition of HIV1 YU2 gp120 binding to immobilized CD4 binding site specific immunoglobulin G b12 monoclonal antibody by surface plasmon resonance method; design: species or system Human immunodeficiency virus 1
# [6] = Inhibition of HIV1 YU2 gp120 binding to immobilized CD4 by surface plasmon resonance method; design: species or system Human immunodeficiency virus 1
# [7] = Cytotoxicity against CCR5 expressing human P4 cells after 2 hrs by MTT assay; type: cell-based; conditions: p4, 2 h
# Outline: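 P4-CCR5 cells seeded 4×10^4/well ~18 h ahead, exposed 2 h to varying peptide concentrations, washed, then viability by MTT; triplicate in two independent assays.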
# [8] = Inhibition of HIV1 YU2 gp120 binding to immobilized CD4 binding site specific b6 monoclonal antibody by surface plasmon resonance method; design: species or system Human immunodeficiency virus 1
# [9] = Binding affinity to immobilized HIV1 YU2 gp120 by surface plasmon resonance method; design: species or system Human immunodeficiency virus 1; outline: as §1
# [10] = system: Human immunodeficiency virus 1; test: Antiviral activity against HIV1 BaL in CCR5 expressing P4 cells after 2 hrs; type: functional, organism-based; conditions: Human immunodeficiency virus 1, BaL, P4, 2 h
# Outline: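 P4-CCR5 cells (DMEM, 10% FBS, puromycin) seeded 1.2×10^4/well ~18 h ahead; exposed 2 h to HIV-1 BaL plus peptide, washed, cultured 46 more h; infection read by β-galactosidase reporter assay. Infectivity relative to mock-treated infected cells; IC50 from sigmoidal dose-response fit; two independent experiments combined.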
Activity [1],pIC50 [2],pIC50 [3],pKd [4],pIC50 [5],pIC50 [6],pIC50 [8],pKd [9],pIC50 [10],SMILES,Activity [7]
inactive,–,–,–,–,–,–,–,–,CC[C@H](C)[C@H](NC(=O)[C@@H](N)CCCNC(=N)N)C(=O)N[C@@H](CC(N)=O)C(=O)N[C@@H](CC(N)=O)C(=O)N[C@H](C(=O)N1C[C@@H](n2cc(C3(N)CCCCC3)nn2)C[C@H]1C(=O)N[C@@H](Cc1c[nH]c2ccccc12)C(=O)N[C@@H](CO)C(=O)N[C@@H](CCC(=O)O)C(=O)N[C@@H](C)C(=O)N[C@@H](CCSC)C(=O)N[C@@H](CCSC)C(=O)O)[C@@H](C)CC,–
–,5.19,5.14,5.59,5.06,5.27,5.00,5.30,4.32,CC[C@H](C)[C@H](NC(=O)[C@@H](N)CCCNC(=N)N)C(=O)N[C@@H](CC(N)=O)C(=O)N[C@@H](CC(N)=O)C(=O)N[C@H](C(=O)N1CCC[C@H]1C(=O)N[C@@H](Cc1c[nH]c2ccccc12)C(=O)N[C@@H](CO)C(=O)N[C@@H](CCC(=O)O)C(=O)N[C@@H](C)C(=O)N[C@@H](CCSC)C(=O)N[C@@H](CCSC)C(=O)O)[C@@H](C)CC [RINNIPWSEAMM],Non-toxic
–,6.96,6.76,7.48,6.79,6.81,6.97,7.64,5.85,CC[C@H](C)[C@H](NC(=O)[C@@H](N)CCCNC(=N)N)C(=O)N[C@@H](CC(N)=O)C(=O)N[C@@H](CC(N)=O)C(=O)N[C@H](C(=O)N1C[C@@H](n2cc(-c3ccccc3)nn2)C[C@H]1C(=O)N[C@@H](Cc1c[nH]c2ccccc12)C(=O)N[C@@H](CO)C(=O)N[C@@H](CCC(=O)O)C(=O)N[C@@H](C)C(=O)N[C@@H](CCSC)C(=O)N[C@@H](CCSC)C(=O)O)[C@@H](C)CC,Non-toxic

# From ChEMBL document CHEMBL1150247, “Structural determinants for affinity enhancement of a dual antagonist peptide entry inhibitor of human immunodeficiency virus type-1” (J Med Chem, 2008)
